These results are taken from ChEMBL document CHEMBL1139831, “The influence of modifications in imide fragment structure on 5-HT(1A) and 5-HT(7) receptor affinity and in vivo pharmacological properties of some new 1-(m-trifluoromethylphenyl)piperazines” (Bioorg Med Chem, 2007).

Experiment [1] has as its system Mus musculus. The experiment can be described thus: Anxiolytic activity in Swiss Albino mouse assessed as number of punished crossings for 60 secs at 2.5 mg/kg administered 30 mins before the test by four-plate test. In kind it is functional. In outline: (§1)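 Male Albino Swiss mice (24–28 g), compound suspended in 1% aqueous Tween 80, given ip (10 ml/kg). Mouse placed in box with four metal floor plates, 15 s exploration, then floor electrified (120 V, 0.5 s) at each plate-to-plate crossing, no new shock for 3 s. Punished crossings counted over 60 s. n = 9-10/group; one-way ANOVA then Dunnett's test.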

In experiment [2] the test system is Mus musculus. As to the kind of experiment: Anxiolytic activity in Swiss Albino mouse assessed as number of punished crossings for 60 secs at 1.25 mg/kg administered 30 mins before the test by four-plate test. The format is functional. In outline: as §1
The test system of experiment [3] is Mus musculus. As to the kind of experiment: Anxiolytic activity in Swiss Albino mouse assessed as number of punished crossings for 60 secs at 5 mg/kg administered 30 mins before the test by four-plate test. In kind it is functional. Put shortly: (§2)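 Male Albino Swiss mice dosed ip (1% aqueous Tween 80, 10 ml/kg) 30 min beforehand. Opaque box floored with four metal plates; 15 s free exploration, then each plate-to-plate crossing triggers a 0.5 s, 120 V floor shock, with no new shock for 3 s if running continues. Punished crossings counted over 60 s; n = 9-10, ANOVA plus Dunnett's test.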

The species named for experiment [4] is Mus musculus. Particulars: Swiss Albino, 5 mg/kg.
For experiment [5], the species on record is Mus musculus. Particulars: Swiss Albino, 5 mg/kg. The source holds these as a separate data set.
The species entered for experiment [6] is Mus musculus. Particulars: Swiss Albino, 2.5 mg/kg.
Experiment [7] deals with Mus musculus. As to the kind of experiment: Antidepressant activity in Swiss Albino mouse assessed as immobility time during final 4 mins of 6 mins session at 0.3 mg/kg administered 30 mins before the test by forced-swimming test. The format is functional. Put shortly:
(§3)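 Male Albino Swiss mice (24–28 g), compound given ip in 1% aqueous Tween 80 (10 ml/kg), 30 min before test. Mouse placed singly in glass cylinder (25 cm high, 10 cm diameter) holding 6 cm water at 23–25 °C for 6 min; immobility (floating, only small head-keeping movements) timed over last 4 min. n = 9-10 per group; one-way ANOVA then Dunnett's test.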

The test system of experiment [8] is Mus musculus. The experiment can be described thus: Anxiolytic activity in Swiss Albino mouse assessed as number of punished crossings for 60 secs at 0.3 mg/kg administered 30 mins before the test by four-plate test. The format is functional. Put shortly:
as §2

The species entered for experiment [9] is Mus musculus. Particulars: Swiss Albino, 5 mg/kg. The source holds these as a separate data set.
Experiment [10] deals with Rattus norvegicus. The experiment can be described thus: Effect on lower lip retraction in Wistar rat at 1 mg/kg. The format is functional. In outline: (§4)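 Male Wistar rats (290–310 g) dosed ip in 1% Tween 80 (2 ml/kg), caged singly; lower lip retraction scored 15, 30 and 45 min after dosing as 0 (incisors not visible), 0.5 (partly) or 1 (completely visible), totals up to 3 per rat. n = 6 per group; one-way ANOVA followed by Dunnett's test.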

In experiment [11] the test system is Mus musculus. The experiment can be described thus: Antidepressant activity in Swiss Albino mouse assessed as immobility time during final 4 mins of 6 mins session at 0.1 mg/kg administered 30 mins before the test by forced-swimming test. The format is functional. In outline:
as §3

For experiment [12], the species on record is Mus musculus. Particulars: Swiss Albino, 2.5 mg/kg. The source holds these as a separate data set.
Experiment [13] concerns Rattus norvegicus. As to the kind of experiment: Effect on lower lip retraction in Wistar rat at 0.1 mg/kg. The format is functional. Put shortly: as §4
The species entered for experiment [14] is Mus musculus. Particulars: Swiss Albino, 2.5 mg/kg. The source holds these as a separate data set.
The nature of experiment [15]: Displacement of [3H]prazosin from adrenergic alpha1 receptor in rat cortical membranes. In kind it is cell membranes, Membrane. Put shortly: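 Rat cortical membranes with [3H]-prazosin; phentolamine defines nonspecific binding. 7–9 drug concentrations in triplicate, at least three separate experiments; stopped by GF/B filtration with three ice-cold buffer washes, bound radioactivity by liquid scintillation counting; Ki from non-linear regression and Cheng-Prusoff equation.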
(In a radioligand displacement assay an active substance lowers the binding of a labelled ligand.)

Experiment [16] deals with Mus musculus. The experiment can be described thus: Effect on locomotor activity in Swiss Albino mouse assessed as number of crossings in 30 mins at 0.3 mg/kg administered 30 mins before the test. In kind it is functional. Put shortly: (§5)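 Male Albino Swiss mice given compound ip (1% Tween 80, 10 ml/kg) 30 min before placement singly in plastic cages in a multichannel photobeam activity monitor; ambulation crossings counted over the first 6 min and over a 30 min session. n = 9-10 per group; ANOVA then Dunnett's test.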

The test system of experiment [17] is Mus musculus. The experiment can be described thus: Effect on locomotor activity in Swiss Albino mouse assessed as number of crossings in 30 mins at 1 mg/kg administered 30 mins before the test. The format is functional. In outline:
as §5

Experiment [18] is filed under the species Mus musculus. Particulars: Swiss Albino, 5 mg/kg. The source holds these as a separate data set.
Experiment [19] deals with Mus musculus. The experiment can be described thus: Anxiolytic activity in Swiss Albino mouse assessed as number of punished crossings for 60 secs at 1 mg/kg administered 30 mins before the test by four-plate test. In kind it is functional. Put shortly: as §2
Experiment [20] is filed under the species Mus musculus. Particulars: Swiss Albino, 2.5 mg/kg. This is another data set of the same source.
Experiment [21] has as its system Rattus norvegicus. The experiment can be described thus: Effect on lower lip retraction in Wistar rat at 0.3 mg/kg. The format is functional. In outline: as §4
For experiment [22], the target named is 5-hydroxytryptamine receptor 7 (Homo sapiens, UniProt P34969). As to the kind of experiment: Displacement of [3H]5-CT from human 5HT7 expressed in HEK293 cells. The format is cell-based. Put shortly: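 HEK293 cells stably transfected with human 5-HT7(b) cDNA; membranes (10 µg protein) incubated 1 h at 37 °C in 50 mM Tris-HCl pH 7.4 with 4 mM MgCl2, 0.1 mM pargyline, 0.1% ascorbic acid, 0.5 nM [3H]-5-CT and 7–9 test concentrations in triplicate; 10 µM 5-HT defines nonspecific binding. GF/B filtration, scintillation counting; Ki via Cheng-Prusoff from ≥3 experiments.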

Experiment [23] addresses T1, 5-hydroxytryptamine receptor 1A (Rattus norvegicus, UniProt P19327).
T1 sequence (P19327 whole entry): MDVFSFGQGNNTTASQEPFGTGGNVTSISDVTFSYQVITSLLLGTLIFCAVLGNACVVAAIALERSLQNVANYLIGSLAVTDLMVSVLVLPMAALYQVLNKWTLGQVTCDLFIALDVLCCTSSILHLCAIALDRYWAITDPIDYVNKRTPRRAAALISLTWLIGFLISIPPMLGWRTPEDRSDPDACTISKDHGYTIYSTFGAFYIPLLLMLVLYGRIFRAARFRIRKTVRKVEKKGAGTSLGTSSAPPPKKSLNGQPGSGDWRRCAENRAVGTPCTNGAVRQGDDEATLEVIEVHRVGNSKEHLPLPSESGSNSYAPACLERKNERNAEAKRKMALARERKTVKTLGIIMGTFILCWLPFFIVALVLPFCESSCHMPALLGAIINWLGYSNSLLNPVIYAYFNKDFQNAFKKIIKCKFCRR
The experiment can be described thus: Displacement of [3H]8-OH-DPAT from 5HT1A in rat hippocampal membranes. The format is cell membranes, Hippocampus, Membrane. In outline:
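Rat hippocampal membranes, [3H]-8-OH-DPAT as radioligand, 5-HT defining nonspecific binding. 7–9 drug concentrations run in triplicate, at least three separate experiments. Filtration through GF/B filters with three ice-cold buffer washes, scintillation counting. Ki from non-linear regression of binding isotherms via Cheng-Prusoff equation.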

The test system of experiment [24] is Mus musculus. As to the kind of experiment: Antidepressant activity in Swiss Albino mouse assessed as immobility time during final 4 mins of 6 mins session at 1 mg/kg administered 30 mins before the test by forced-swimming test. The format is functional. Put shortly: as §3
The subject of experiment [25] is Mus musculus. The experiment can be described thus: Effect on locomotor activity in Swiss Albino mouse assessed as number of crossings in 6 mins at 0.3 mg/kg administered 30 mins before the test. The format is functional. In outline:
as §5

The species named for experiment [26] is Mus musculus. Particulars: Swiss Albino, 5 mg/kg. The source holds these as a separate data set.
The species named for experiment [27] is Mus musculus. Particulars: Swiss Albino, 5 mg/kg. This is another data set of the same source.
In a further experiment the target is D(2) dopamine receptor (Rattus norvegicus, UniProt P61169). As to the kind of experiment: Displacement of [3H]spiperone from dopamine D2 receptor in rat striatal membranes. In kind it is cell membranes, Membrane. In outline: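 Competition binding on rat striatal membranes using [3H]-spiperone, butaclamol for nonspecific binding; filtration through GF/B filters and scintillation counting. Run at two compound concentrations, each in triplicate, and affinity expressed as estimated Ki.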

The subject of experiment [28] is Rattus norvegicus. The experiment can be described thus: Effect on 8-OH-DPAT-induced lower lip retraction in Wistar rat at 0.1 mg/kg. The format is functional.
Experiment [29] concerns Mus musculus. The experiment can be described thus: Effect on locomotor activity in Swiss Albino mouse assessed as number of crossings in 6 mins at 1 mg/kg administered 30 mins before the test. The format is functional. Put shortly:
as §5

Sequence of 5-hydroxytryptamine receptor 7 (P34969 whole entry): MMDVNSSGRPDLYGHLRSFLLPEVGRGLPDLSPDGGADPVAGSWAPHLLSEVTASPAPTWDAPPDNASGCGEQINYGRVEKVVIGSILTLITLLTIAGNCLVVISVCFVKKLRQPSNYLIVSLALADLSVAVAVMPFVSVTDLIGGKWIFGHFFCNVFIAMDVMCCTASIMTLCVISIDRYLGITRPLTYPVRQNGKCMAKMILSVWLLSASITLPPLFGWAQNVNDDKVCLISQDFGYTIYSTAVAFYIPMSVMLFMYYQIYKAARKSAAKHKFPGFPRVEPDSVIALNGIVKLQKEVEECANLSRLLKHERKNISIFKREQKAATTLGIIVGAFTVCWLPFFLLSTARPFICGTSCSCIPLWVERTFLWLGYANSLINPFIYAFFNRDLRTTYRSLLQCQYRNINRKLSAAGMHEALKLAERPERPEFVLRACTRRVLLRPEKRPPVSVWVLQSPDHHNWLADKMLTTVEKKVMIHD
Sequence of D(2) dopamine receptor (P61169 whole entry): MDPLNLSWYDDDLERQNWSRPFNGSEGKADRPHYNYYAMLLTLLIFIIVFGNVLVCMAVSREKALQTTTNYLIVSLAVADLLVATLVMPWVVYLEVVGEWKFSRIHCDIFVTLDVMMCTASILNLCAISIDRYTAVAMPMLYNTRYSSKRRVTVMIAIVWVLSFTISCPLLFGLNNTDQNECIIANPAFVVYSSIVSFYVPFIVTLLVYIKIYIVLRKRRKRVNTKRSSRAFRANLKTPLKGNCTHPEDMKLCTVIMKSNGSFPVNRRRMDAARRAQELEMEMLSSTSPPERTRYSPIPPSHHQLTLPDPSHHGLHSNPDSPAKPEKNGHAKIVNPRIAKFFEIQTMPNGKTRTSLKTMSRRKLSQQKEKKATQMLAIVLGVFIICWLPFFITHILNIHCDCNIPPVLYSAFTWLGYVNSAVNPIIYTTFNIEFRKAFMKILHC

Take `CN1C(=O)CN=C(c2ccccc2)c2cc(Cl)ccc21` [DIAZEPAM]: the Activity in the experiment on Mus musculus [1] came out at 6.8; in the experiment with Mus musculus [2], 5.5; in the experiment with Mus musculus [3], 6.7.
As to `O=C1CCCC(=O)N1C1CCC(N2CCN(c3cccc(C(F)(F)F)c3)CC2)CC1` (trans isomer), the deltaT is -1.2 °C in the experiment listed under Mus musculus [4]; -1.3 °C in the experiment filed under Mus musculus [5]; -0.5 °C in the experiment listed under Mus musculus [6]; -1.2 °C in the experiment listed under Mus musculus [9]; -0.5 °C in the experiment listed under Mus musculus [12]; -0.7 °C in the experiment filed under Mus musculus [14]. The deltaT in the experiment listed under Mus musculus [18] was -1.5 °C; in the experiment filed under Mus musculus [20] it was -0.3 °C; in the experiment listed under Mus musculus [26], -1.5 °C; in the experiment listed under Mus musculus [27], -1.6 °C. The Activity was determined as 70.1 s in the experiment with Mus musculus [7]; 3.9 in the experiment on Mus musculus [8]; 3 in the experiment with Rattus norvegicus [10]; 128.3 s with Mus musculus [11]; 1.3 with Rattus norvegicus [13]; 537.7 with Mus musculus [16]. The Activity in the experiment on Mus musculus [17] worked out at 374.3; in the experiment with Mus musculus [19], 3.9; with Rattus norvegicus [21], 2.4; with Mus musculus [24] it was 77.7 s; in the experiment with Mus musculus [25] it was 208.2; in the experiment on Mus musculus [3], 4.2. Further, the Activity with Rattus norvegicus [28] is 2.6; in the experiment with Mus musculus [29], 121.6. The Ki (in general, a measure of affinity in units of concentration, obtained from inhibition or displacement) in [15] was 85 nM; in [22] it was 1200 nM; in experiment [23], 2.6 nM; on D(2) dopamine receptor it was above 5000 nM.
